This is a sample that favours compounds with a hit; in the whole collection about 2.2% have one here.
ARFGAP1 inh: inhibits rat ARF GTPase activating protein 1; Arfgap1-stimulated ARF1 GTP hydrolysis, GDP FP detection; inhibition, % at 16.5 µM; AID 651572; actives 0.26% (n = 360,000);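 active = inhibition above a per-plate limit, mean inhibition of low control wells plus 3 SD, cut at about 25% in these data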;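 note: 0% = DMSO wells with enzyme and 100% = wells lacking Arfgap1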
Target sequence (Q62848 1-136 limits assumed): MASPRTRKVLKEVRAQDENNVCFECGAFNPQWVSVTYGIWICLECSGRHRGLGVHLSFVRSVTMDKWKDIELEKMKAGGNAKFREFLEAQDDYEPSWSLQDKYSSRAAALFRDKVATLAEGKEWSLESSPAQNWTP
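System: truncated rat Arfgap1 GAP domain / Medium: HEPES-based buffer, pH 7.5 / Also added: N-terminally truncated human ARF1-GTP substrate / Incubation: enzyme reaction 120 min at 25 °C after 20 min preincubation / Measured by: FP of antibody-bound GDP Alexa 633 tracer, ex 620/em 688 nm / Replicates: singlicate, each compound tested once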
rCAG RNA binder: binds r(CAG) RNA repeats; r(CAG) RNA repeat, TO-PRO-1 dye displacement fluorescence; inhibition, % at 3 µM; actives 1.3% (n = 370,000); AID 651821;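 active = inhibition above the plate cutoff, the mean of all test compounds on that plate plus 3 SD, cut at about 35% in these data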;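 note: 0% = DMSO alone and 100% = 100 µM mitoxantrone as full dye displacement; higher means more dye released from RNA so lower well fluorescence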
ASAP1 inh: ASAP1 ArfGAP inhibition | Q9ULH1 | ASAP1-stimulated ARF1 GTP hydrolysis, GDP FP detection | inhibition, % at 16.5 µM | actives 0.19% (n = 360,000); in the data active = inhibition above about 25%;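 note: 0% = vehicle with enzyme and substrate and 100% = no enzyme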
NadD block: blocks S. aureus nicotinate mononucleotide adenylyltransferase; inhibition, % at 20 µM; AID 602399; actives 0.78% (n = 360,000); purified NadD enzyme, colorimetric absorbance read-out; in the data active = inhibition above about 26%
rCAG bind conf: r(CAG) RNA repeat binding, confirmation; actives 70% (n = 4,300); inhibition, % at 3 µM; TO-PRO-1 dye displacement fluorescence; shares compounds with rCAG RNA binder; AID 652065;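 active = inhibition above a per-plate cutoff, the mean inhibition of sample wells plus 3 SD, cut at about 35% in these data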;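 note: loss of TO-PRO-1 fluorescence as compound displaces dye from 1x1 AA loop RNA; 0% = DMSO only wells and 100% = 100 µM mitoxantrone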
DNA CAG counter: DNA CAG dye complex inhibition counter-screen; AID 652068; inhibition, % at 3 µM; shares compounds with rCAG RNA binder; actives 94% (n = 4,300); d(CAG) DNA oligo TO-PRO-1 dye displacement, fluorescence;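 active = inhibition above its plate's cutoff, the mean test-well inhibition plus 3 SD, cut at about 4.8% in these data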;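 note: 0% = DNA dye mix with DMSO and 100% = 100 µM mitoxantrone; hits displace the dye from DNA and so lower well fluorescence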
dCAG dye DR: disrupts DNA CAG TO-PRO-1 complex in dose response. AID 686960. DNA CAG/GTC duplex TO-PRO-1 dye displacement fluorescence. actives 20% (n = 250). shares compounds with rCAG RNA binder. IC50, µM; in the data active = IC50 below about 10 µM
* = called active by the depositor; i = inactive; · = no result given.

SMILES	ARFGAP1 inh	rCAG RNA binder	ASAP1 inh	NadD block	rCAG bind conf	DNA CAG counter	others
COc1ccc2c(c1)[C@@]1(OCCC=C[C@H]1C)C(=O)N2Cc1ccc(Br)cc1	9.9	1.1	0.5	·	·	·
Cc1cc(C(F)(F)F)n(-c2nc(C(=O)NNS(=O)(=O)c3ccccc3[N+](=O)[O-])cs2)n1	-5.0	45.0*	-12.3	9.2	27.0	8.6*
CC(C)(C)S(=O)(=O)N1C[C@H]2CC/C=C\C/C(c3ccccc3)=C\2[C@@H]1CCO	3.5	0.8	-10.0	2.0	·	·
Cc1ccccc1-c1ccc2c(c1)[C@@H]1C[C@H](N(C)C(=O)c3ccco3)[C@H]([C@H](C)O)CN1CC2	4.4	3.5	8.4	·	·	·
N=C1/C(=C/c2ccc(OCc3ccccc3)cc2)C(=O)N=C2SC(CC(=O)N3CCOCC3)=NN12	6.7	25.0	4.7	24.8	·	·
Cc1ccc(NC(=O)c2cccc(Oc3ccc([N+](=O)[O-])cc3)c2)c(C(=O)O)c1	-3.8	85.1*	6.2	1.6	74.4*	38.2*
CCCN1C(=O)/C(=C/c2ccccc2OCc2ccc(C(=O)O)cc2)NC1=S	0.5	39.1*	1.3	8.2	34.5	8.1*
CN(C)CCNC(=O)COc1ccc(Cl)cc1Cl	-7.9	2.2	-9.4	0.8	·	·
CSc1ncnc2c1ncn2CCCN1CCN(Cc2c(C)cc(C)cc2C)CC1	6.4	0.8	6.1	-2.2	·	·
CCn1nc(NS(=O)(=O)c2ccc([N+](=O)[O-])cc2)c2cc3cccc(C)c3nc21	-12.4	85.2*	-3.4	-2.4	69.4*	30.7*
COc1cc2c(cc1NC(=O)CSc1nnc(COc3ccccc3)n1Cc1ccco1)oc1ccccc12	·	12.6	·	·	·	·
COc1ccc(C(=O)c2[nH]c(N)c(C(=O)c3c[nH]c4ccccc34)c2-c2ccc(F)c(OC)c2)cc1	14.4	10.6	-1.2	·	·	·
CCc1cc(=O)oc2cc(C)c(CN3CCCC3)c(O)c12	-16.8	35.6*	-22.2	17.2	30.7	13.0*
O=C(Nc1nnc([C@H]2C[C@H](O)[C@@H](CO)O2)s1)c1cccc(OC(F)(F)F)c1	-14.6	3.3	2.0	1.8	·	·
COc1ccc(OC)c(C2C(C(=O)c3cc4ccccc4o3)=C(O)C(=O)N2c2cc(C)on2)c1 (stereo not drawn)	3.3	38.2*	-1.7	15.6	42.3*	12.3*
CCCCOc1ccc(C(=O)N/C(=C/C=C/c2ccccc2)C(=O)O)cc1	3.5	55.5*	-0.7	7.3	54.5*	18.7*
CCOc1cc(/C=C\c2[nH]c(=O)[nH]c(=O)c2[N+](=O)[O-])ccc1OC(C)CC (stereo not drawn)	-4.5	21.9	5.0	·	·	·
COc1cc(/C=C2/NC(=O)N(Cc3ccccc3F)C2=O)cc(OC)c1O	-6.6	8.0	11.1	1.9	·	·
CC1(C(=O)NS(=O)(=O)c2ccccc2Cl)CCN1C(=O)CC(c1ccccc1)c1ccccc1 (stereo not drawn)	-4.1	50.1*	1.3	-2.3	44.7*	9.2*
CCOc1ccc(/C=C/c2[nH]c(=O)[nH]c(=O)c2[N+](=O)[O-])cc1	7.9	38.7*	-0.4	0.4	16.1	7.0*
Cc1ccc(OC(C)C(=O)Nc2ccc(S(=O)(=O)Nc3nccs3)cc2)cc1 (stereo not drawn)	-9.2	37.6*	-2.0	3.1	22.7	6.5*
NC(c1csc(NC(=O)Nc2ccccc2)n1)C1CCCCC1 (stereo not drawn)	7.5	41.7*	6.1	0.3	24.4	4.8*
CC(C(=O)NC(C)(C)C)n1c(C(c2ccccc2)c2ccccc2)nc2ccccc21 (stereo not drawn)	0.9	-1.6	-11.5	·	·	·
Cc1cc(C(F)(F)F)c2c(C)nn(CCc3nn[nH]n3)c2n1	8.9	3.4	-0.1	-1.1	·	·
Cc1cc(C)nc(/N=C(\N)Nc2ccc(OCCC(C)C)cc2)n1	11.8	20.2	5.6	-7.1	·	·
COc1cc(/C=C2\SC(=O)NC2=O)ccc1Oc1ccc([N+](=O)[O-])cc1[N+](=O)[O-]	1.0	51.7*	-1.1	5.1	72.4*	33.0*	dCAG dye DR=i
O=C(CSc1nnc(SCc2ccccc2)s1)NNC(=S)Nc1ccccc1	-8.2	43.4*	4.4	1.6	51.8*	18.1*	dCAG dye DR=>29.9

Assay outcomes from PubChem.
